What is called EC50 is the concentration that produces a half-maximal response. Usually EC90 stands for the concentration at which the effect reaches the 90% level. A word on the IC50: it is the concentration that gives 50% inhibition. A word on the CC50: it is the concentration at which the toxic effect on the cells reaches its halfway point.

The values below come from ChEMBL document CHEMBL1949592, “Synthesis and antiviral activity of 2'-deoxy-2'-fluoro-2'-C-methyl-7-deazapurine nucleosides, their phosphoramidate prodrugs and 5'-triphosphates” (Bioorg Med Chem Lett, 2011).

For data set [1], the system named is Human immunodeficiency virus 1. As to the kind of experiment: Antiviral activity against HIV1 LAV1 infected in PHA-stimulated human PBMC assessed as reduction in RT activity after 6 days by micromethod-based beta scintillation counting. As to conditions: Human immunodeficiency virus 1, LAV1, 144 h. The data set is classed as functional, organism-based.
The next data set has as its system PBMC. As to the kind of experiment: Cytotoxicity against human PBMC after 6 days by trypan blue exclusion method. The data set is classed as cell-based. As to conditions: 144 h.
The test system of data set [2] is Huh-7. As to the kind of experiment: (§1) Cytotoxicity against human HuH7 cells assessed as reduction of 50% rRNA level after 96 hrs. In kind it is cell-based. As to conditions: huh-7, 96 h. The method in brief: (§2)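 Huh-7 cells carrying the HCV replicon were exposed to compound for 96 h. Toxicity was read as a fall in cellular rRNA.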
In another data set the test system is Hepatitis B virus. The data set can be described thus: Antiviral activity against wild type Hepatitis B virus infected in hepatocytes. In kind it is functional, organism-based. Conditions: Hepatocyte.
The test system of the next data set is Hepatitis C virus. As to the kind of experiment: Antiviral activity against Hepatitis C virus infected in human HuH7 cells assessed as decrease in viral RNA level after 96 hrs by RT-PCR. The data set is classed as functional, organism-based, Hepacivirus hominis. As to conditions: Huh-7, 96 h.
The test system of the next data set is Vero. As to the kind of experiment: Cytotoxicity against african green monkey Vero cells after 3 days by hemocytometer analysis. In kind it is cell-based. As to conditions: Chlorocebus sabaeus, 72 h.
Another data set concerns CCRF-CEM. As to the kind of experiment: Cytotoxicity against human CEM cells after 6 days by trypan blue exclusion method. As to conditions: 144 h. In kind it is cell-based.
A short description of data set [3]: as §1. In kind it is cell-based, Huh-7. Conditions: HuH7 cells. The essentials:
as §2

The test system of another data set is HepG2. As to the kind of experiment: Cytotoxicity against human HepG2 cells by neutral red dye uptake assay. In kind it is cell-based.
For data set [4], the system named is Huh-7. As to the kind of experiment: Metabolic stability in human HuH7 cells assessed as 5'-monophosphate level at 50 uM after 4 hrs by LC-MS/MS analysis. In kind it is ADME, cell-based. Conditions: huh-7, 4 h. The method in brief: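 Huh-7 cells were exposed to the parent nucleoside or its phosphoramidate prodrug, each separately at 50 μM, at 37 °C for 4 h, then washed with phosphate-buffered saline before intracellular analysis.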

Data set [5] deals with Huh-7. As to the kind of experiment: Metabolic stability in human HuH7 cells assessed as diphosphate level at 50 uM after 4 hrs by LC-MS/MS analysis. In kind it is ADME, cell-based. Conditions: huh-7, 4 h. The method in brief: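 For the cellular pharmacology study, Huh-7 cells were incubated separately with the nucleoside or its phosphoramidate prodrug at 50 μM for 4 h at 37 °C, then washed with phosphate-buffered saline before analysis of intracellular metabolites.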

The nature of data set [6]: Inhibition of Hepatitis C virus wild-type NS5B Cdelta 21 RNA dependent RNA polymerase expressed in Escherichia coli BL21(DE3). Set-up: species or system Hepacivirus hominis.
Data set [7] has as its target RNA-directed RNA polymerase (Hepacivirus hominis, UniProt O39930, S282T). The data set can be described thus: Inhibition of Hepatitis C virus NS5B Cdelta 21 RNA dependent RNA polymerase S282T mutant expressed in Escherichia coli BL21(DE3).
For a further data set, the system named is Hepacivirus hominis. The data set can be described thus: Fold resistance, ratio of HCV NS5B Cdelta 21 RNA dependent RNA polymerase S282T mutant to IC50 for IC50 for HCV wild type NS5B Cdelta 21 RNA dependent RNA polymerase.

Calls of active or inactive are those of the source. The rule behind the calls is not given here. Some results are limits rather than exact numbers.

Sequence of RNA-directed RNA polymerase (O39930 entry or part of it S282T): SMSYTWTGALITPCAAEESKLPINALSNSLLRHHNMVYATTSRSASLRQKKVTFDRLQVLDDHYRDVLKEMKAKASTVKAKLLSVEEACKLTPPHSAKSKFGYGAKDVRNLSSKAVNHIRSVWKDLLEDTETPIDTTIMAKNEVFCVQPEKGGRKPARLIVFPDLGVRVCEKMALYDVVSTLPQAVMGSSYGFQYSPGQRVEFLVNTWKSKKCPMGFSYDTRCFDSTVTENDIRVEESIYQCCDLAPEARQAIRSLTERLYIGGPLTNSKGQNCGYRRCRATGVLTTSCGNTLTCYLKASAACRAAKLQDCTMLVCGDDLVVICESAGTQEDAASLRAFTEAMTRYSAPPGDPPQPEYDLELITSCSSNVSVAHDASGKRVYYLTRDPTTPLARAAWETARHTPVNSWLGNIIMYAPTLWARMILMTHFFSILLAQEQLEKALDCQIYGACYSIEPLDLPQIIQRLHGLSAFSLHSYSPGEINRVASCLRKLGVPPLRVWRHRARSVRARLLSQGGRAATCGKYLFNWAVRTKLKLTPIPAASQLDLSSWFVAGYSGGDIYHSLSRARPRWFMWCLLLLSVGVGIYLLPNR

On to `COC(=O)/C=C/c1cn([C@H]2O[C@H](CO)[C@@H](O)[C@@]2(C)F)c2ncnc(N)c12`, for which the 50% effective concentration (EC50) in [1] is 0.71 µM; in the data set on Hepatitis C virus, above 10 µM. Moreover, the EC90 in [1] is 9.5 µM. In addition, the IC50 with PBMC, in the data set on Vero and in the data set with CCRF-CEM was above 100 µM each time. Besides, the cytotoxic concentration (CC50) in the data set with Huh-7 [2] is above 10 µM. Also, the result with Hepatitis B virus was inactive.

For the compound `C[C@@]1(F)[C@H](O)[C@@H](CO)O[C@@H]1n1cc(I)c2c(N)ncnc21`, the EC50 is above 100 µM in [1] and 7 µM in the data set with Hepatitis C virus. Moreover, the EC90 in data set [1] was above 100 µM; in the data set on Hepatitis C virus, 24.9 µM. The IC50 is above 100 µM in the data set on PBMC, 65.9 µM in the data set on Vero and 40.9 µM in the data set on CCRF-CEM. The 50% cytotoxic concentration (CC50) at 96 h in [3] is above 33 µM. Moreover, the result in the data set with Hepatitis B virus was Active. For the same compound, the Activity result with HepG2 is given as “Toxic”.

As to `C[C@@]1(F)[C@H](O)[C@@H](CO)O[C@H]1n1cc(I)c2c(N)ncnc21`, the concentration for a half-maximal effect (EC50) in [1] was 94 µM; in the data set with Hepatitis C virus it was 1.1 µM. Moreover, the concentration for an effect of 90% (EC90) in data set [1] was above 100 µM; in the data set on Hepatitis C virus, above 33 µM. The half-maximal inhibitory concentration (IC50) with PBMC turned out to be 53.2 µM; in the data set with Vero, 21.4 µM; in the data set on CCRF-CEM, 24 µM. The CC50 at 96 h in data set [3] is 10.4 µM.

On to `C[C@@]1(F)[C@H](O)[C@@H](CO)O[C@H]1n1cc(C#Cc2ccccc2)c2c(N)ncnc21`, for which the half-maximal effective concentration (EC50) in data set [1] is 10.7 µM; in the data set on Hepatitis C virus, below 10 µM. In data set [1], the EC90 was determined as 31.1 µM. In addition, the concentration for half-maximal inhibition (IC50) worked out at 41.1 µM in the data set with PBMC, 45.7 µM in the data set with Vero and 11.6 µM with CCRF-CEM. The CC50 in the data set on Huh-7 [2] was below 10 µM. Further, the outcome with Hepatitis B virus was Active. Moreover, in the data set with HepG2, the Activity result is “Toxic”.

As for `C[C@@]1(F)[C@H](O)[C@@H](CO)O[C@H]1n1ccc2c(N)nc(N)nc21`, the Stability result in the data set with Huh-7 [4] and in the data set with Huh-7 [5] was “Stable” in each case. The values for the EC50 (in data set [1]; in the data set on Hepatitis C virus) were above 100 µM and above 10 µM, respectively. Moreover, the IC50 with PBMC, in the data set on Vero and in the data set with CCRF-CEM was above 100 µM throughout. Further, the cytotoxic concentration (CC50) in the data set with Huh-7 [2] was above 10 µM. In addition, the EC90 in the data set on Hepatitis C virus is above 10 µM.

`C[C@@]1(F)[C@H](O)[C@@H](CO)O[C@@H]1n1cc(C#Cc2ccccc2)c2c(N)ncnc21`: the results for the EC50 (in [1]; in the data set with Hepatitis C virus) were 7.7 µM and above 10 µM, respectively. Moreover, the EC90 is 38 µM in data set [1] and above 10 µM with Hepatitis C virus. Moreover, the half-inhibitory concentration (IC50) turned out to be 40.8 µM in the data set with PBMC, 51.3 µM in the data set on Vero and 15.7 µM with CCRF-CEM. In the data set on Huh-7 [2], the cytotoxic concentration (CC50) is above 10 µM. Moreover, the result in the data set on Hepatitis B virus was inactive.

In the case of `CCOC(=O)[C@H](C)NP(=O)(OC[C@H]1O[C@@H](n2ccc3c(N)nc(N)nc32)[C@](C)(F)[C@@H]1O)Oc1ccccc1` (stereo partly specified), the Stability entry in the data set on Huh-7 [4] was “Unstable”. In addition, the values for the half-maximal effective concentration (EC50) (in [1]; with Hepatitis C virus) were 88 µM and above 10 µM, respectively. The EC90 in data set [1] was above 100 µM; in the data set on Hepatitis C virus it was above 10 µM. In addition, the half-inhibitory concentration (IC50) with PBMC, in the data set on Vero and in the data set on CCRF-CEM was above 100 µM in each case. For the same compound, the CC50 with Huh-7 [2] was above 10 µM.

On to `COP(=O)(OC)OP(=O)(OC)OP(=O)(OC)OC[C@H]1O[C@@H](n2cc(F)c3c(N)ncnc32)[C@](C)(F)[C@@H]1O` (stereo partly specified), for which the results for the IC50 in data set [6] and in [7] were 4 µM and 6 µM, respectively. In addition, the Ratio IC50 in the data set with Hepacivirus hominis was 1.5.

Consider `COP(=O)(OC)OP(=O)(OC)OP(=O)(OC)OC[C@H]1O[C@@H](n2ccc3c(N)ncnc32)[C@](C)(F)[C@@H]1O` (stereo partly specified), for which, in [7], the IC50 worked out at 15 µM. Besides, the Ratio IC50 in the data set on Hepacivirus hominis came out at 1.

With `C#Cc1cn([C@H]2O[C@H](CO)[C@@H](O)[C@@]2(C)F)c2nc(N)nc(N)c12`, the half-maximal effective concentration (EC50) is 7.1 µM in data set [1] and above 10 µM with Hepatitis C virus. Further, the concentration for an effect of 90% (EC90) was 59.1 µM in [1] and above 10 µM in the data set on Hepatitis C virus. Moreover, the concentration for half-maximal inhibition (IC50) with PBMC was 54 µM; in the data set on Vero, 61.7 µM; in the data set with CCRF-CEM it was 26.5 µM. Moreover, the CC50 in the data set on Huh-7 [2] was above 10 µM. Further, the result in the data set with Hepatitis B virus was inactive.
